From PubChem
Compounds with a hit are over-represented: about 3.2% of the library has one in this group of screens.
Mcl1-Noxa inh: Mcl-1/Noxa binding inhibitors, primary screen, biochemical, TR-FRET, 1536-well; Induced myeloid leukemia cell differentiation protein Mcl-1 (Homo sapiens), Q07820; TR-FRET Mcl-1/Noxa peptide binding, 2 h; inhibition, % at 21.7 µM; 1.5% of 220,000 active; AID 1022, 2008;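 active = compounds that cut the protein-peptide binding signal by more than 50% relative to plate controls in a single-dose test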;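 note: His-tagged Mcl-1 with rhodamine Noxa BH3 peptide and terbium anti-His antibody; 0% = Mcl-1 plus Noxa peptide wells and 100% = peptide-only wells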
Mcl1 Bid PPI: Mcl-1/Bid binding inhibitors, primary screen, biochemical, TR-FRET, 1536-well; 0.97% of 220,000 active; TR-FRET Mcl-1/Bid-Dy647 peptide binding; inhibition, % at 21.7 µM; AID 1021, 2008;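 active = compounds that cut the binding signal by more than half at the single screening dose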;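 note: His-tagged Mcl-1 with europium anti-His antibody binding Bid BH3 peptide; 0% = Mcl-1 plus peptide wells and 100% = peptide-only wells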
Calb biofilm kill: clotrimazole potentiators killing C. albicans biofilm, primary screen, 4-compound mixtures; 0.02% of 120,000 active; C. albicans biofilm persisters + clotrimazole, fluorescence viability; primary screen in compound mixtures of four per well; inhibition, % at 7.6 µM;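 active = inhibition above 30.3% in the primary screen of four-compound pools, then above 30% when the compound was retested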;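 note: compounds exposed to preformed 24 h biofilms for 48 h; 0% = untreated biofilm control and 100% = clotrimazole plus chlorhexidine kill blank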
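System: C. albicans CAF4-2 wild-type biofilms; Medium: RPMI/MOPS medium, pH 7.0; Reagent: Clotrimazole, 50 µg/mL; Times: biofilm formation 24 h, compound exposure 48 h, 37 °C; Detection: 2-h Alamar Blue fluorescence, 535/590 nm excitation/emission; Evaluation: percent inhibition of biofilm viability.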
Bim-Mcl-1: inhibitors of Bim peptide binding to Mcl-1, primary screen, biochemical, bead-based flow cytometry, multiplex; Bim peptide-Mcl-1 binding; Induced myeloid leukemia cell differentiation protein Mcl-1 (Homo sapiens), Q07820; AID 1009, 2008; inhibition, % at 10 µM; 0.1% of 190,000 active; in the data active = inhibition above about 40%;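 note: 0% = no compound tracer wells and 100% = peptide blocker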
Hck Nef HTS: inhibitors of Nef-activated human Hck kinase, primary screen, biochemical, Z-Lyte FRET, 384-well, Hck-YEEI. Recombinant Hck-YEEI plus Nef, Z-Lyte FRET kinase assay. inhibition, % at 20 µM. 0.68% of 220,000 active. AID 463187, 2010;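 active = Hck-Nef kinase inhibition above about 50%, limit read from the data; inactive = inhibition below that limit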;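 note: 0% = DMSO with Hck plus Nef and 100% = Hck alone without Nef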
Target sequence (P08631 whole entry, looked up): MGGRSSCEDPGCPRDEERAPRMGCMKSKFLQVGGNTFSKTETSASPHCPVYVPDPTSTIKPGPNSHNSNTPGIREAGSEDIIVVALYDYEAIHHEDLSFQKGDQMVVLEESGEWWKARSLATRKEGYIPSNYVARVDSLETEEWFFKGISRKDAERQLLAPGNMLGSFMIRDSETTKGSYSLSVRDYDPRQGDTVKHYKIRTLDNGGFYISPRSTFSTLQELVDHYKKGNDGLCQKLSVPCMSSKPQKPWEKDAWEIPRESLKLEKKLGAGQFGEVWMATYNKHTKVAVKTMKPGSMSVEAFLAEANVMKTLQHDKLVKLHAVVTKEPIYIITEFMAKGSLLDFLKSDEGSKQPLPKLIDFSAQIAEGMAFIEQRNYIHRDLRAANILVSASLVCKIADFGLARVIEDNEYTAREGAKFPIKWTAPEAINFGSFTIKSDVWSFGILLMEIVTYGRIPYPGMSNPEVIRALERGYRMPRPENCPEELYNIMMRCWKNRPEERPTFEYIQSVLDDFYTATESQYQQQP
14-3-3 Bad PPI: inhibitors of 14-3-3 zeta/Bad binding, primary screen, biochemical, TR-FRET, bovine 14-3-3 zeta | 14-3-3 protein zeta/delta (Bos taurus), P63103 | AID 781, 2007 | inhibition, % at 21.7 µM | TR-FRET 14-3-3zeta/Dy647-pBad peptide displacement, 1 h | 0.71% of 220,000 active;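 active = inhibition above about 70%, limit read from the data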;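 note: 0% = full 14-3-3 plus peptide FRET controls and 100% = background without 14-3-3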
Hck Nef conf: retest of Hck:Nef kinase inhibitor hits, confirmation, biochemical, Z-Lyte FRET, 384-well, p-Tyr peptide counterscreen | shares compounds with Hck Nef HTS | Recombinant Hck-YEEI:Nef, Z-Lyte FRET kinase assay | calls only at 10 µM | 28% of 1,300 active;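 active = average inhibition of at least 50%, with Z-scores no higher than 3 in both the phospho-tyrosine peptide and fluorescence counterscreens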
* = called active by the depositor; i = inactive; . = no result given; + = active, no number; ! = a repeat was not active.

SMILES	Mcl1-Noxa inh	Mcl1 Bid PPI	Calb biofilm kill	Bim-Mcl-1	Hck Nef HTS	14-3-3 Bad PPI	Hck Nef conf
Cc1ccc(C(=O)C2C(=O)c3ccccc3C2=O)cc1	10	6	.	-3	1	82*	.
O=C(NCCc1ccccn1)c1cc(-c2cccc3ccccc23)nc2ccccc12	-1	11	5	-2	-1	-3	.
CC(NC(=O)CCl)c1ccccc1Br (stereo not drawn)	16	33	15	.	9	-5	.
Clc1ccc2c(N/N=C/c3cccnc3)ccnc2c1	34	-29	5	2	27	-7	.
O=C1NC(=Nc2ccc(O)cc2)S/C1=C/c1ccco1	47	-4	7	0	81*	-11	i
CCS(=O)(=O)c1nc(S(=O)(=O)c2ccc(Cl)cc2)c(NCCOC)s1	17	-2	15	-2	-5	2	.
CCCCCCCCCCCCCCCCn1cc[n+](CC(C)=O)c1	42	59*	14	-1	63*	98*	i
COc1ccc(-n2c(Cc3ccccc3)nnc2SCc2ccc([N+](=O)[O-])cc2)cc1	29	-25	1	-1	2	-11	.
Cc1ccc(S(=O)(=O)N(C)CC(=O)Nc2ccncc2)cc1	-3	15	.	-3	-1	-5	.
CCOC(=O)N1CCC(N2CCN(S(=O)(=O)c3ccc([N+](=O)[O-])cc3)CC2)CC1	27	-7	14	.	7	19	.
CC(C)Oc1ccc2c(=O)c(-c3ccccc3)coc2c1	44	64*!	6	-3	-3	-9	.
CCCn1c(NC(=O)c2cccc(S(=O)(=O)N3CCCC3)c2)nc2ccccc21	-58	-58	.	-3	52*	-12	+
O=c1oc2c3c4c(cc2s1)CCCN4CCC3	51*	-16	.	3	1	-11	.
S=c1[nH]nc(-c2ccncc2)n1/N=C/c1cn(-c2ccccc2)nc1-c1ccccc1	18	-6	8	.	-13	-2	.
Cc1cc(NC(=O)/C=C/c2ccccc2Cl)no1	-40	-35	13	-4	1	0	.
CCN1CCCc2cc(CN(CCN3CCOCC3)C(=S)Nc3ccc(OC)cc3)ccc21	50	-92	7	-3	54*	-2	i
Cc1cc(C(=O)N/N=C2\CC(=O)c3ccccc32)c(C)n1-c1ccc(F)cc1	11	-55	30	.	53*	-2	i
Cc1ccc2oc(=O)c3cnn(CC(=O)NC4CCC(C)CC4)c3c2c1 (stereo not drawn)	9	34	.	-2	7	10	.
COc1cccc(Nc2nc(-c3cccc(N4C(=O)c5ccccc5C4=O)c3)cs2)c1	31	0	.	0	-1	84*	.
C=CCn1c(SCC(=O)O)nnc1-c1cccc(Cl)c1	70*	-42	.	2	1	27	.
O=C1NN(c2ccccc2)C(=O)/C1=C/c1coc2ccccc2c1=O	-1	-65	0	-6	88*	24	+
Cc1cc([N+](=O)[O-])nn1CC(=O)N1CCCc2ccccc21	10	0	11	-1	4	2	.
COc1cc(NS(=O)(=O)c2ccc(NC(=S)NC(=O)c3sc4ccccc4c3Cl)cc2)nc(OC)n1	69*	66*	4	-4	63*	-5	+
COc1ccc(Nc2nc(C)c3ccccc3n2)cc1	17	102*	.	-2	1	93*	.
CCOCCCNC(=S)NCCCNc1nc2cc3c(cc2cc1C#N)OCO3	11	-19	.	-1	21	5	.
SMILES	Mcl1-Noxa inh	Mcl1 Bid PPI	Calb biofilm kill	Bim-Mcl-1	Hck Nef HTS	14-3-3 Bad PPI	Hck Nef conf
C(=N\N1CCN(Cc2cccc3ccccc23)CC1)/c1ccco1	3	-49	.	1	21	-15	.
CCCc1nc(SCC(=O)NNC(=O)C2CCCCC2)c2ccccc2n1	7	40	.	0	75*	16	i
NS(=O)(=O)c1ccc(CNS(=O)(=O)c2cc(C(=O)O)ccc2Cl)cc1	17	-14	-11	0	63*	2	i
NC(=O)c1c(NC(=O)c2ccncc2)sc2c1CCCC2	19	-53	10	2	17	-1	.
Cc1cc(C)n(-c2nc3ccccc3s2)n1	-2	-20	15	-1	21	-2	.
N#C/C(=C\c1coc2ccc(O)cc2c1=O)C(=O)Nc1nc2ccccc2s1	19	-72	55	.	64*	43	i
COC(=O)c1sc(NC(=O)/C=C/c2ccccc2Cl)nc1C	-2	-8	19	-1	66*	-12	i
CCN1CCN(Cc2ccc(NC(=O)c3ccc(C)c(NC(=O)c4nccnc4N)c3)cc2C(F)(F)F)CC1	22	-12	9	.	56*	-4	i
COc1cc(O)c(C(C)=O)c(CC(=O)O)c1	15	-109	14	.	35	14	.
O=C(Nc1ccc(S(=O)(=O)Nc2ncccn2)cc1)c1ccc(N2CCCC2=O)cc1	15	-72	6	.	22	0	.
Cn1cccc1/C=C1\SC(=Nc2cccc(O)c2)NC1=O	37	-22	13	.	85*	0	+
CC1(OC(=O)C2CCCC2)C(=O)C=C2C=C(c3ccsc3)OC=C2C1=O (stereo not drawn)	51*	-17	17	.	62*	2	+
COCCCNC(=O)CN1CCN(Cc2ccc(Cl)cc2)C1=O	8	-10	.	0	0	-8	.
COc1ccc(C(=O)N/N=C(\C)c2ccc3c(c2)C2C=CCC2C(c2ccccc2)N3)cc1 (stereo not drawn)	46	-2	15	3	16	4	.
CCNS(=O)(=O)c1ccc(NC(=O)Cn2cc([N+](=O)[O-])cn2)cc1	4	-36	14	1	-1	-8	.
CCCCNC(c1ccccc1)c1ccncc1 (stereo not drawn)	28	11	.	-1	-1	71*	.
